From publication PMC12778361 (Chemical Science, 2025)
Where two headings read alike, the source gives them in different places.

Key:
[1] = 1 M HCl, 298 K; cited from earlier work
[2] = T1-weighted phantom images at 7 T in mouse serum and PBS; format: physicochemical; settings: 25 °C, 0.3 mM in mouse serum
Outline: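 T1-weighted phantoms of Gd3+ complex in mouse blood serum were imaged at 7 T. A clinical Gd3+ agent and serum alone served as comparators. A spin echo sequence was used, TE = 10 ms, TR = 400 ms, and signal intensities were read.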

[3] = cited from earlier work

SMILES	kobs dissociation rate constant [1] [s⁻¹]	t1/2 dissociation half-life [1] [min]	signal intensity, T1-weighted phantom [2]	r1 relaxivity ([3]; 20 MHz, 25 °C) [mM⁻¹ s⁻¹]	kex^298 water exchange rate ([3]; SAP isomer)	ΔH≠ ([3]; SAP isomer) [kcal/mol]	ΔS≠ ([3]; SAP isomer)	kex^298 water exchange rate ([3]; TSAP isomer)	ΔH≠ ([3]; TSAP isomer) [kcal/mol]	τR^298 rotational correlation time [3] [ps]
O=C([O-])CN1CCNCCN(CC(=O)[O-])CCN(CC(=O)[O-])CC1.[Gd+3] [GdDO3A]	0.023	0.5								
O=C([O-])CN1CCN(CC(=O)[O-])CCN(CC(=O)O)CCN(CC(=O)[O-])CC1.[Gd+3] [GdDOTA]	1.8e-06	6418	3.97 × 10^4							
CC(O)CN1CCN(CC(=O)[O-])CCN(CC(=O)[O-])CCN(CC(=O)[O-])CC1.[Gd+3] (centres unmarked) [GdHPDO3A]	0.00026	44		4.6	1.56 10^6 s^−1	12.7	+52 kJ mol^−1 K^−1	112 10^6 s^−1	3.59	65
